Experimental data taken from ChEMBL document CHEMBL1165965, “Synthesis and structure-activity relationships of 1,2,3,4-tetrahydropyrido[2,3-b]pyrazines as potent and selective inhibitors of the anaplastic lymphoma kinase” (Bioorg Med Chem, 2010).

What was measured:
[1] = target: T1, Serine/threonine-protein kinase ICK (Homo sapiens) (UniProt Q9UPZ9); experiment: Inhibition of ICK at 1 uM
T1 sequence (whole entry): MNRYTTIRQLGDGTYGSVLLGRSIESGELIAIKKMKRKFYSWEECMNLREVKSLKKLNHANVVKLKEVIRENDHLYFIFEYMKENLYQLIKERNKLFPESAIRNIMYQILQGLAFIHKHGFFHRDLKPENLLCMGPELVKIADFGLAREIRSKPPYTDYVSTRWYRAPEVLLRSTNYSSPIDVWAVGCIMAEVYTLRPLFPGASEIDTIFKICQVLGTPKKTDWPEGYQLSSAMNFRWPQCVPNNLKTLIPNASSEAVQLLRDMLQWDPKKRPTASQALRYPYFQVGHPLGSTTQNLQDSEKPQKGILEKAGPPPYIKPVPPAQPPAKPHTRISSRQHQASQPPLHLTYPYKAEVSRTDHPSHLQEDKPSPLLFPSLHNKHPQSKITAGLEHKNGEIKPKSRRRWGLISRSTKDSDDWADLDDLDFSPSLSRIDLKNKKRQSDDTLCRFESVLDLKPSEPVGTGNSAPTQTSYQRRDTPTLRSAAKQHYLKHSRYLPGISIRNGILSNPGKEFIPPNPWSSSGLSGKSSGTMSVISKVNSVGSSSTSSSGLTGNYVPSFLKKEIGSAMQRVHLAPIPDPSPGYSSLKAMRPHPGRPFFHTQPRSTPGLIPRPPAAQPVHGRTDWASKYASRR

[2] = target: Serine/threonine-protein kinase 10 (Homo sapiens) (UniProt O94804); experiment: Inhibition of LOK at 1 uM
How it was run: (§1)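 Single-concentration screen on the Ambit KINOMEscan platform, run against a panel of 250–400 kinases. Per-kinase inhibition was also summarized as S(90), the fraction of kinases inhibited by more than 90%.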

[3] = target: Serine/threonine-protein kinase OSR1 (Homo sapiens) (UniProt O95747); experiment: Inhibition of OSR1 at 1 uM
[4] = system: Phosphatidylinositol 4,5-bisphosphate 3-kinase catalytic subunit alpha isoform (Homo sapiens), P42336 [M1043I]; experiment: Inhibition of PIK3CA M1043I mutant at 1 uM
[5] = target: T2, cGMP-dependent protein kinase 1 (Homo sapiens) (UniProt Q13976); experiment: Inhibition of PRKG1 at 1 uM
T2 sequence (whole entry): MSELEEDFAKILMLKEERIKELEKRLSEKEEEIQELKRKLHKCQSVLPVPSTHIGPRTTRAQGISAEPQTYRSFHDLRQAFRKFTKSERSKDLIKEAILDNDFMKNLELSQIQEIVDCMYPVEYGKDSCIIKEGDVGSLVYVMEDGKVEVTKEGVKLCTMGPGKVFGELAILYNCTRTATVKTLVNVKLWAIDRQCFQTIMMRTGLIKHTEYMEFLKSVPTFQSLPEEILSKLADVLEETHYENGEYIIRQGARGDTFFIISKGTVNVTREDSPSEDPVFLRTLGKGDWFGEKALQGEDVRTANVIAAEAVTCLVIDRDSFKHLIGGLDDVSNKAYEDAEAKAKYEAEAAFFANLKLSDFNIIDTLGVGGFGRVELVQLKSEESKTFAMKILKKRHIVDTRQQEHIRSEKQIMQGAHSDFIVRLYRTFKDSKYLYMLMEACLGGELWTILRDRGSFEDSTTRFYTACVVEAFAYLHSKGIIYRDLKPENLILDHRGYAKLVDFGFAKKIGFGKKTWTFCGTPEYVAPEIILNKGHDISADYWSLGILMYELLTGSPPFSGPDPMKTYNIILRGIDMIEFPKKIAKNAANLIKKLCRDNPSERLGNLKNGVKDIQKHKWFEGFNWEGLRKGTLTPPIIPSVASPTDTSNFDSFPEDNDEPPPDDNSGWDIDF

[6] = target: Interferon-induced, double-stranded RNA-activated protein kinase (Homo sapiens) (UniProt P19525); experiment: Inhibition of PRKR at 1 uM
[7] = target: Proto-oncogene tyrosine-protein kinase ROS (Homo sapiens) (UniProt P08922); experiment: Inhibition of ROS1 at 1 uM; how it was run: as §1
[8] = target: Ribosomal protein S6 kinase alpha-6 (Homo sapiens) (UniProt Q9UK32); experiment: Inhibition of RPS6KA6 C-terminal domain2 at 1 uM
[9] = target: Serine/threonine-protein kinase SBK1 (Homo sapiens) (UniProt Q52WX2); experiment: Inhibition of SBK1 at 1 uM
[10] = target: STE20/SPS1-related proline-alanine-rich protein kinase (Homo sapiens) (UniProt Q9UEW8); experiment: Inhibition of STK39 at 1 uM
[11] = system: Tyrosine-protein kinase ABL1 (Homo sapiens), P00519 [H396P]; experiment: Inhibition of ABL1 H396P mutant at 1 uM
How it was run: (§2)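 Ambit KINOMEscan screen at a single concentration across a 250–400 kinase panel, recorded as percent inhibition. Selectivity was expressed as S(90), the fraction of kinases inhibited >90%.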

[12] = target: Aurora kinase B (Homo sapiens) (UniProt Q96GD4); experiment: Inhibition of AURKB at 1 uM; how it was run: as §2
[13] = target: Tyrosine-protein kinase BTK (Homo sapiens) (UniProt Q06187); experiment: Inhibition of BTK at 1 uM; how it was run: as §2
[14] = target: T3, Serine/threonine-protein kinase DCLK1 (Homo sapiens) (UniProt O15075); experiment: Inhibition of DCAMKL1 at 1 uM
T3 sequence (whole entry): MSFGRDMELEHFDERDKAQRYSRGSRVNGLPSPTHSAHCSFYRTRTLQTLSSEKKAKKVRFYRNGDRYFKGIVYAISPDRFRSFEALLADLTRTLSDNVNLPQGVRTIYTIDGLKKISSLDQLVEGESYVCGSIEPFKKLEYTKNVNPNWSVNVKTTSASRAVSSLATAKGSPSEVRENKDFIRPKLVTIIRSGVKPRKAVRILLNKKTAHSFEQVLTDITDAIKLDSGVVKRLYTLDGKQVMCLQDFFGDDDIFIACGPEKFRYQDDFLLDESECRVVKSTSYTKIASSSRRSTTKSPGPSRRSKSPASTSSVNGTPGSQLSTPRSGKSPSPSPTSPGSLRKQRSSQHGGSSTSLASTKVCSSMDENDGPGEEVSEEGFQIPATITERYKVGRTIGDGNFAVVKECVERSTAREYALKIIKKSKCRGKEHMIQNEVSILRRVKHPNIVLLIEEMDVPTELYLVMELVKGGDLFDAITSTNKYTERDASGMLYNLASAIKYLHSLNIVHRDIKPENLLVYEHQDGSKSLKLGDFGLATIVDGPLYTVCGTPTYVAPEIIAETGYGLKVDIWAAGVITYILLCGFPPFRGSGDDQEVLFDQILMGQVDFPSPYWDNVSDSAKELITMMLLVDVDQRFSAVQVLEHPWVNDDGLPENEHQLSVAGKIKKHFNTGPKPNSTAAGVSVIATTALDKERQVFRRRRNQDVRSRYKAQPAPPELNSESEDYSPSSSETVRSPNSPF

Aurora kinase B (Homo sapiens), sequence (Q96GD4 whole entry): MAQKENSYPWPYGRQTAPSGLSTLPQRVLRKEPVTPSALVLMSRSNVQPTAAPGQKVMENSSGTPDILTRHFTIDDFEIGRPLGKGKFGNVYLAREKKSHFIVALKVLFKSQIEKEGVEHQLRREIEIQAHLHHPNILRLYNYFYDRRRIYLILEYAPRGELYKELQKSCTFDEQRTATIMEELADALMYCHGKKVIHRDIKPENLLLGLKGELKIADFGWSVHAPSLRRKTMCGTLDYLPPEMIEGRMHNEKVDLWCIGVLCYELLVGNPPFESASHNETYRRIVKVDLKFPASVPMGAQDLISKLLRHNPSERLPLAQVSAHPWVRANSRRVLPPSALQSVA
Serine/threonine-protein kinase SBK1 (Homo sapiens), sequence (Q52WX2 whole entry): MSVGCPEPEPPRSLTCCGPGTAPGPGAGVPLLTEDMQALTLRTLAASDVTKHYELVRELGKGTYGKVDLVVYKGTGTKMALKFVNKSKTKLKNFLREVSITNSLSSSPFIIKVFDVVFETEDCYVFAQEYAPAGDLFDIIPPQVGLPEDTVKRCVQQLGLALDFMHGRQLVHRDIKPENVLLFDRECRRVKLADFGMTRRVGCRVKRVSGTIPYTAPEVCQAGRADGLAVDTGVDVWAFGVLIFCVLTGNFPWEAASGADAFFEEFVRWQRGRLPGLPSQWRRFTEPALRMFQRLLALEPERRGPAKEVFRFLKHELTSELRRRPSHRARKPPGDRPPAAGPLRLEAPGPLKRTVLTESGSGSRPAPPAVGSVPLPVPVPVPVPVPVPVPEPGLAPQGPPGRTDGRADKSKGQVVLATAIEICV
Proto-oncogene tyrosine-protein kinase ROS (Homo sapiens), sequence (P08922 whole entry, the tested form may be a part): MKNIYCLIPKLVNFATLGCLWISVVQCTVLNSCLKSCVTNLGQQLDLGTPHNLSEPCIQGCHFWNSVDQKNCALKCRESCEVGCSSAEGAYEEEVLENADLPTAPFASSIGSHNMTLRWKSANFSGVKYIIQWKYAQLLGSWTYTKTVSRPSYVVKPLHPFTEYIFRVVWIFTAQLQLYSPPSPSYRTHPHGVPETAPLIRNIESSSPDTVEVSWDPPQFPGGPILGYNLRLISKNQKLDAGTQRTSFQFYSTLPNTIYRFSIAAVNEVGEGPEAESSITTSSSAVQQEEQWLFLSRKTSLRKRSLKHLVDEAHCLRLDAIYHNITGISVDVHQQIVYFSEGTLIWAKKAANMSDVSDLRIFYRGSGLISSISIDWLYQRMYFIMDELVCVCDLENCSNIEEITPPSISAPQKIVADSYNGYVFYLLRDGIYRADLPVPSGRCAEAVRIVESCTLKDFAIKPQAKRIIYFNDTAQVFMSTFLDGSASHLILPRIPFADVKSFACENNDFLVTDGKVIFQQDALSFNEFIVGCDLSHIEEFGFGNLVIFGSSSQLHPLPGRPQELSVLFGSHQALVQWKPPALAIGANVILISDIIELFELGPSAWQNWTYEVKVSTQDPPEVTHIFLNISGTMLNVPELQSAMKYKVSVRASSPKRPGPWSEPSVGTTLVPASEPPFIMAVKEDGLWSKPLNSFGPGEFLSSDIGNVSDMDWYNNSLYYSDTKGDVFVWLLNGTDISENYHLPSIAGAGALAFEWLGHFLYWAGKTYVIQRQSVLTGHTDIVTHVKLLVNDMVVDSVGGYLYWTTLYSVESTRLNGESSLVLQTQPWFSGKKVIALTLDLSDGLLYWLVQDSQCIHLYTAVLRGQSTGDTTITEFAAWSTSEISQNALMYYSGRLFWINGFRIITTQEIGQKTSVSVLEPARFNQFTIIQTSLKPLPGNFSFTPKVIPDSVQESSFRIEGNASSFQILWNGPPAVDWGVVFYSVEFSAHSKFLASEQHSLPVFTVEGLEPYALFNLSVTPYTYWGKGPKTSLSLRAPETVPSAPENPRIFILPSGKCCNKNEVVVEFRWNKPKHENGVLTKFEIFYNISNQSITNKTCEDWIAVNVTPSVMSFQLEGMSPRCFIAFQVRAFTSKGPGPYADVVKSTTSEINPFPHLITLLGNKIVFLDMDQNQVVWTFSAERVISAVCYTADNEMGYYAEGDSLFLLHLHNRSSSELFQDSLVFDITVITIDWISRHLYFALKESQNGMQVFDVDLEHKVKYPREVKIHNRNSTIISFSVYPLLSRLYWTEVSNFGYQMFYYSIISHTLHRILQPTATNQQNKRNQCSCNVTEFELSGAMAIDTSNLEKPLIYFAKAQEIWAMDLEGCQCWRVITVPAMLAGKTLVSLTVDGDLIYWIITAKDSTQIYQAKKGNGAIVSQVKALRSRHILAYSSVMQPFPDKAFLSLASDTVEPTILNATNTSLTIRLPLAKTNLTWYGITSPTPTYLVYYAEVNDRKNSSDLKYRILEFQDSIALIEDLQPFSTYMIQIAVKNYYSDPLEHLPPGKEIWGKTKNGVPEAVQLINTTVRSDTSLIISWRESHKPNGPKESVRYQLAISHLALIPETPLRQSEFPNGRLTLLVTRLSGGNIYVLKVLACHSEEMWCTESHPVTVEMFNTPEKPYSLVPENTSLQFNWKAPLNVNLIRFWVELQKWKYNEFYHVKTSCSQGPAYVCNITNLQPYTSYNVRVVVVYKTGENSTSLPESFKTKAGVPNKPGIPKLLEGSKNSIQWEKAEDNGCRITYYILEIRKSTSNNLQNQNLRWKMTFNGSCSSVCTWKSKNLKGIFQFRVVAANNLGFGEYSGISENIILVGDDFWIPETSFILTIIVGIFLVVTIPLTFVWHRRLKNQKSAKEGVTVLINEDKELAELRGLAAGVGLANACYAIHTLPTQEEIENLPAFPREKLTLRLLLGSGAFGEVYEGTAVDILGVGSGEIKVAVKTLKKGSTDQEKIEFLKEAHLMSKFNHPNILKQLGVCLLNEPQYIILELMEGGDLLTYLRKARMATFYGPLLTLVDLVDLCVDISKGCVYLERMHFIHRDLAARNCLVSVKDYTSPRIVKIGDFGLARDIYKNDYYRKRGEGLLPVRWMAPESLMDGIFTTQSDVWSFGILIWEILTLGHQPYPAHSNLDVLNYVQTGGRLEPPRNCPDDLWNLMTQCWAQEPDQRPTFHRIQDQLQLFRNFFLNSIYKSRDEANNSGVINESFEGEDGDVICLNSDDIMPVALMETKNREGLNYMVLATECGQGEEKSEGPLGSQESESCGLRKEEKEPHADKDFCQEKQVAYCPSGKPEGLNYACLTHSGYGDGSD
Interferon-induced, double-stranded RNA-activated protein kinase (Homo sapiens), sequence (P19525 whole entry): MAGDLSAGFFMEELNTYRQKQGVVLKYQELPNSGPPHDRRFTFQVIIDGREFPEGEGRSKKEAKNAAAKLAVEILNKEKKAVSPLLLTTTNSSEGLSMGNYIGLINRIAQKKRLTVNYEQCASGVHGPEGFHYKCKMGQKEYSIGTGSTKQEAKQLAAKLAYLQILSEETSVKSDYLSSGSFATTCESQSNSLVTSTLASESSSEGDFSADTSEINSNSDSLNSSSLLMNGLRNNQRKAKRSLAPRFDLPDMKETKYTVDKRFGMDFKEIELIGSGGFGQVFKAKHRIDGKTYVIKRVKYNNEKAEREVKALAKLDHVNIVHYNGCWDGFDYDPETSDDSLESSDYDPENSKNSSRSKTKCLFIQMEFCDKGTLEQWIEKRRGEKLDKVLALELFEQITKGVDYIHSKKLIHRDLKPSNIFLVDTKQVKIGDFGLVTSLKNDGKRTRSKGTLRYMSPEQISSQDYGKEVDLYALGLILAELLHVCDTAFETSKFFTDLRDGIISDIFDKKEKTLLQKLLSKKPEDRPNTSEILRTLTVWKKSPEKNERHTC
Tyrosine-protein kinase BTK (Homo sapiens), sequence (Q06187 whole entry): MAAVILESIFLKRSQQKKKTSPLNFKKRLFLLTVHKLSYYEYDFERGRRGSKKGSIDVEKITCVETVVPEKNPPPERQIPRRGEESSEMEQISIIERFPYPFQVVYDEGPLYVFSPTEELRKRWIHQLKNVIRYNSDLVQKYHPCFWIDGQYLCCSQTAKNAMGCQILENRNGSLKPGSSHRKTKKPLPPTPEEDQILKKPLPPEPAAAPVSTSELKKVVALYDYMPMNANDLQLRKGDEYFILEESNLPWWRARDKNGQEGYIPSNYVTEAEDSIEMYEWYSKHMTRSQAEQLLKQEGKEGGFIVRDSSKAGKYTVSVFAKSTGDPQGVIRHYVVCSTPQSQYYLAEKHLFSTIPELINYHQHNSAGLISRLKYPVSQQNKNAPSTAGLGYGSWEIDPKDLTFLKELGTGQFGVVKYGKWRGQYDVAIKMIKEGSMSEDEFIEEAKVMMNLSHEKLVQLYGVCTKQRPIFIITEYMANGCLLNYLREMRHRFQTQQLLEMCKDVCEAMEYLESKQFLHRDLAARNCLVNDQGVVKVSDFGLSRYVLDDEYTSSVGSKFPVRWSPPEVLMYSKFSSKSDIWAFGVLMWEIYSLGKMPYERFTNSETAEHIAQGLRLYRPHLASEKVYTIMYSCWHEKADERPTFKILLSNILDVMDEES
Ribosomal protein S6 kinase alpha-6 (Homo sapiens), sequence (Q9UK32 whole entry, the tested form may be a part): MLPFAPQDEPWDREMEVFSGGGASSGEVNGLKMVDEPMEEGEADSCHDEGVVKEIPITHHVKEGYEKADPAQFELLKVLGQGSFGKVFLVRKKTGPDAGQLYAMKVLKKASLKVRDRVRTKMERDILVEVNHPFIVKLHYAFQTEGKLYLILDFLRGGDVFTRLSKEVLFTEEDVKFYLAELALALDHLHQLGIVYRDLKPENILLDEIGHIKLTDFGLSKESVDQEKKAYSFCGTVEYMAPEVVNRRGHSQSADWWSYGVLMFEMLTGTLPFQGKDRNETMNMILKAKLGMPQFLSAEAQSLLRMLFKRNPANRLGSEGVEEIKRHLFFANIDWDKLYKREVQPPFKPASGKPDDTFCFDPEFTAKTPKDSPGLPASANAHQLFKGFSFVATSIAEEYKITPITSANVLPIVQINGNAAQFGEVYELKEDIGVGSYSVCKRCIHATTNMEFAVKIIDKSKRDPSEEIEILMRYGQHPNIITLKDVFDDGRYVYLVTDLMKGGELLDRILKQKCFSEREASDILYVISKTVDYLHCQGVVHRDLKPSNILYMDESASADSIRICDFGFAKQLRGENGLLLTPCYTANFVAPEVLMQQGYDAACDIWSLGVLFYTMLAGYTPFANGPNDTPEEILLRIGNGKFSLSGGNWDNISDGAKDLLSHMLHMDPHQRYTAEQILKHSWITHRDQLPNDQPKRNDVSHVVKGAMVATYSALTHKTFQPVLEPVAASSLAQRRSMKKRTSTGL

inhibition [1] | inhibition [2] | inhibition [3] | inhibition [4] | inhibition [5] | inhibition [6] | inhibition [7] | inhibition [8] | inhibition [9] | inhibition [10] | inhibition [11] | inhibition [12] | inhibition [13] | inhibition [14] | SMILES
< 50% | < 50% | < 50% | < 50% | < 50% | < 50% | 67.5% | < 50% | < 50% | < 50% | 58.5% | < 50% | < 50% | 94% | CN1CCN(c2ccc(-c3cnc4c(c3)N(Cc3cc(F)ccc3F)CCN4)cn2)CC1
– | < 50% | – | – | < 50% | < 50% | 80.7% | < 50% | – | 73.2% | < 50% | < 50% | < 50% | – | O=C(c1ccc(-c2cnc3c(c2)N(Cc2cc(Cl)ccc2C(F)(F)F)CCN3)cc1)N1CCC(N2CCCC2)CC1
– | < 50% | – | – | < 50% | < 50% | < 50% | < 50% | – | – | < 50% | < 50% | < 50% | – | O=C(c1ccc(-c2cnc3c(c2)N(Cc2cc(Cl)ccc2C(F)(F)F)CCN3)cc1)N1CCCCC1
< 50% | < 50% | < 50% | < 50% | < 50% | < 50% | 73% | < 50% | < 50% | < 50% | 85% | < 50% | < 50% | < 50% | CN1CCN(c2ccc(-c3cnc4c(c3)N(Cc3c(F)ccc(F)c3Cl)CCN4)cn2)CC1
– | < 50% | – | – | < 50% | < 50% | 78.2% | < 50% | – | – | < 50% | < 50% | < 50% | – | COC1CCN(C(=O)c2ccc(-c3cnc4c(c3)N(Cc3cc(Cl)ccc3C(F)(F)F)CCN4)cc2)CC1
– | < 50% | – | – | < 50% | < 50% | 66.7% | < 50% | – | – | < 50% | < 50% | < 50% | – | O=C(O)c1ccc(-c2cnc3c(c2)N(Cc2cc(Cl)ccc2C(F)(F)F)CCN3)cc1
< 50% | < 50% | < 50% | < 50% | < 50% | < 50% | 79% | < 50% | < 50% | < 50% | < 50% | < 50% | < 50% | < 50% | CC(=O)N1CCN(c2cc(-c3cnc4c(c3)N(Cc3cc(Cl)ccc3C(F)(F)F)CCN4)ccn2)CC1
< 50% | 66% | < 50% | < 50% | < 50% | < 50% | 92% | < 50% | < 50% | < 50% | < 50% | 76% | < 50% | 98% | FC(F)(F)c1ccc(Cl)cc1CN1CCNc2ncc(-c3ccnc(N4CCNCC4)c3)cc21
< 50% | < 50% | < 50% | < 50% | < 50% | < 50% | 72% | < 50% | < 50% | < 50% | < 50% | < 50% | < 50% | 91% | CN1CCN(c2ccc(-c3cnc4c(c3)N(Cc3cc(Cl)ccc3C(F)(F)F)CCN4)cn2)CC1
< 50% | < 50% | < 50% | < 50% | < 50% | < 50% | < 50% | < 50% | < 50% | < 50% | < 50% | < 50% | < 50% | 90% | CN1CCN(c2ccc(-c3cnc4c(c3)N(Cc3cc(Cl)ccc3Cl)CCN4)cn2)CC1
